Test results as given in ChEMBL document CHEMBL4609986 (Bioorg Med Chem, 2020).

What was measured:
[1] = biological target: T1, Dual specificity tyrosine-phosphorylation-regulated kinase 1A (Homo sapiens, UniProt Q13627); assay: Inhibition of human DYRK1A transfected in HEK293T cells co-transfected with Renilla plasmid, pGL3-NFAT and NFATc1 assessed as derepression of NFAT-dependent luciferase activity measured after 48 hrs by luciferase assay; type: cell-based, HEK-293T
Procedure, shortened: (§1)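 HEK293T cells transfected with PEI using DYRK1A, Renilla plasmid, IL-2-based pGL3-NFAT firefly reporter and NFATc1. Next day the same transfected population was split into 96-well plates; 6 h later cells were treated for 48 h (11-point dose curve, n = 4), then lysed. EC50 from firefly/Renilla ratio, 4-parameter agonist fit. CC50 from loss of constitutive Renilla signal, 4-parameter inhibitor fit.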

[2] = biological target: Maternal embryonic leucine zipper kinase (Homo sapiens, UniProt Q14680); assay: Binding affinity to wild-type human full length MELK (M1 to V651 residues) expressed in bacterial expression system by Kinomescan method
[3] = tested on: HEK-293T; assay: (§2) Cytotoxicity against human HEK293T cells transfected with DYRK1A co-tranfected with Renilla plasmid, pGL3-NFAT and NFATc1 assessed as reduction in luciferase activity by measuring cell number; type: cell-based; details: hek-293t; procedure, shortened: as §1
[4] = species on record: Homo sapiens; assay: Selectivity index, ratio of CC50 for human HEK293T cells transfected with DYRK1A co-tranfected with Renilla plasmid, pGL3-NFAT and NFATc1 assessed as reduction in luciferase activity by measuring cell number to EC50 for human DYRK1A transfected in HEK293T cells co-transfected with Renilla plasmid, pGL3-NFAT and NFATc1 assessed as derepression of NFAT-dependent luciferase activity measured after 48 hrs by luciferase assay; type: cell-based; procedure, shortened: as §1
[5] = biological target: T1, Dual specificity tyrosine-phosphorylation-regulated kinase 1A; assay: Binding affinity to wild-type human partial length DYRK1A (H129 to S509 residues) expressed in mammalian expression system by Kinomescan method
Procedure, shortened: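 Kd measured in a KdELECT binding assay using an 11-point, 3-fold dilution series with three DMSO control points.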

[6] = Cytotoxicity against mouse R7T1 cells assessed as reduction in cell viability measured after 48 hrs by Hoechst 33342 staining based analysis
Procedure, shortened: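 Mouse R7T1 β-cells cultured in high-glucose DMEM with 10% FBS, doxycycline and pyruvate, plated at 25,000 cells/well. Treated in quadruplicate 6 h later (0.169–10,000 nM) for 48 h. Cells fixed in paraformaldehyde and stained with 4 μM Hoechst 33342; nuclei counted by high-content imaging.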

[7] = biological target: Dual specificity mitogen-activated protein kinase kinase 1 (Homo sapiens) (UniProt Q02750); assay: Inhibition of wild-type human full length MEK1 (M1 to V393 residues) expressed in mammalian expression system assessed as residual activity at 100 nM by Kinomescan method relative to control
Procedure, shortened: (§3)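 Kinase panel of 468 kinases, scored as residual activity at 100 nM or 500 nM test compound.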

[8] = biological target: T2, Tyrosine-protein kinase ABL1 (Homo sapiens, UniProt P00519); assay: Inhibition of wild-type human phosphorylated ABL1 (S229 to K512 residues) expressed in mammalian expression system assessed as residual activity at 100 nM by Kinomescan method relative to control; procedure, shortened: as §3
[9] = biological target: T2, Tyrosine-protein kinase ABL1; assay: Inhibition of wild-type human non-phosphorylated ABL1 (S229 to K512 residues) expressed in mammalian expression system assessed as residual activity at 100 nM by Kinomescan method relative to control; procedure, shortened: as §3
[10] = biological target: T3, Aurora kinase B (Homo sapiens, UniProt Q96GD4); assay: Inhibition of wild-type human partial length AURKB (D25 to A303 residues) expressed in mammalian expression system assessed as residual activity at 100 nM by Kinomescan method relative to control; procedure, shortened: as §3
[11] = biological target: T4, Aurora kinase A (Homo sapiens) (UniProt O14965); assay: Inhibition of wild-type human partial length AURKA (E122 to K401 residues) expressed in mammalian expression system assessed as residual activity at 100 nM by Kinomescan method relative to control; procedure, shortened: as §3
T4 sequence (whole entry): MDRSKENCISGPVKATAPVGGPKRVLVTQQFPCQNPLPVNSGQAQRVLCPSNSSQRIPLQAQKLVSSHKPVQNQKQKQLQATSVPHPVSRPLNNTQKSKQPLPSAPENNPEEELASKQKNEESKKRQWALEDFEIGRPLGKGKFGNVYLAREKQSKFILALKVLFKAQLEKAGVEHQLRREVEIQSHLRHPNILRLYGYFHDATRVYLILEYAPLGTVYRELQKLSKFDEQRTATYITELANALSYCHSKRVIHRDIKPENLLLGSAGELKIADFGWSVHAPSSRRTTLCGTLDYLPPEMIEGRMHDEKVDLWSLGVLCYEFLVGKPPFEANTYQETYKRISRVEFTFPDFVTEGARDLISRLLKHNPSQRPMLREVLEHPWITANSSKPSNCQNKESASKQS

[12] = biological target: T1, Dual specificity tyrosine-phosphorylation-regulated kinase 1A; assay: Inhibition of wild-type human partial length DYRK1A (H129 to S509 residues) expressed in mammalian expression system assessed as residual activity at 100 nM by Kinomescan method relative to control; procedure, shortened: as §3
[13] = biological target: Dual specificity mitogen-activated protein kinase kinase 2 (Homo sapiens) (UniProt P36507); assay: Inhibition of wild-type human full length MEK2 (M1 to V400 residues) expressed in mammalian expression system assessed as residual activity at 100 nM by Kinomescan method relative to control; procedure, shortened: as §3
[14] = biological target: T1, Dual specificity tyrosine-phosphorylation-regulated kinase 1A; assay: Inhibition of DYRK1A in human pancreatic islets assessed as induction of pancreatic beta-cells replication measured after 48 hrs by Hoechst 33342 staining based analysis
Procedure, shortened: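 Human islets (85-95% purity) rested 12 h in low-glucose DMEM with 10% FBS and 20 nM exendin-4. Dispersed to single cells and plated on 804G-conditioned-matrix 384-well plates for 48 h. Treated 48 h, then fixed with 4% PFA. Stained with anti-insulin, anti-Ki-67 and 4 μM Hoechst 33342; Ki67+Insulin+/Insulin+ scored by high-content imaging against per-plate cutoffs.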

[15] = Selectivity index, ratio of CC50 for mouse R7T1 cells assessed as reduction in cell viability measured after 48 hrs by Hoechst 33342 staining based analysis to MEC for inhibition of DYRK1A in human pancreatic islets assessed as induction of pancreatic beta-cells replication measured after 48 hrs by Hoechst 33342 staining based analysis
[16] = Apparent permeability in human Caco2 cells measured after 2 hrs by LC-MS/MS analysis; type: ADME, cell-based, Caco-2; details: for Papp at 2 h: Caco-2
Procedure, shortened: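 Caco-2 monolayers grown on polycarbonate filter inserts (5 × 10⁵ cells/well seeded) and differentiated 21 ± 4 days. Transport run in HBSS with 25 mM HEPES, pH 7.4, 37 °C; compound added donor side. Receiver sampled over 2 h, donor at 0 and 2 h; LC-MS/MS with internal standard. Papp = (dC_rec/dt)/(A × C0,donor) × 10^6.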

[17] = Half life in human liver microsomes at 1 uM preincubated for 10 mins followed by NADPH addition and measured up to 40 mins by LC-MS/MS analysis; type: ADME, Microsome
Procedure, shortened: (§4)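 Human or mouse liver microsomes, each run separately, in 100 mM KxPO4 pH 7.4 with 10 mM MgCl2 and 1 μM test compound. Pre-incubated 10 min at 37 °C, then started with 1 mM NADPH. Quenched in acetonitrile stop solution at 0, 10, 20 and 40 min, centrifuged, diluted and analysed by LC-MS/MS.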

[18] = Half life in mouse liver microsomes at 1 uM preincubated for 10 mins followed by NADPH addition and measured up to 40 mins by LC-MS/MS analysis; type: ADME, Microsome; procedure, shortened: as §4
[19] = as §2; type: cell-based, HEK-293T; procedure, shortened: as §1
[20] = biological target: T5, AURKB (Aurora kinase B) (Homo sapiens, UniProt Q96GD4); assay: Inhibition of AURKB in human HEK293T cells assessed as reduction in cell viability at 40 nM measured after 48 hrs relative to control; type: cell-based, HEK-293T
Procedure, shortened: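 Cells were exposed to the Aurora inhibitor at 40 nM, alone or combined with a second DYRK1A inhibitor at 30, 90 or 270 nM, for 48 h. They were then fixed, stained and counted. Cell number is given as a percentage of untreated wells, with n = 4-16 and error bars as standard deviation.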

[21] = biological target: T3, Aurora kinase B; assay: Inhibition of AURKB in human HEK293T cells assessed as reduction in cell viability at 10 uM measured after 48 hrs; type: cell-based; details: hek-293t
Procedure, shortened: (§5)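 HEK293T cells treated 48 h with the compound alone or combined with a second kinase inhibitor at the stated level, then fixed, stained and counted. Cell number expressed as a percentage of untreated wells; n = 4-16.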

[22] = biological target: T5, AURKB (Aurora kinase B); assay: Inhibition of AURKB in human HEK293T cells assessed as reduction in cell viability at 10 uM measured after 48 hrs relative to control; type: cell-based, HEK-293T; procedure, shortened: as §5
[23] = biological target: T5, AURKB (Aurora kinase B); assay: Inhibition of AURKB in human HEK293T cells assessed as reduction in cell viability at 3 uM measured after 48 hrs relative to control; type: cell-based, HEK-293T; procedure, shortened: as §5

T5 sequence (Q96GD4 whole entry): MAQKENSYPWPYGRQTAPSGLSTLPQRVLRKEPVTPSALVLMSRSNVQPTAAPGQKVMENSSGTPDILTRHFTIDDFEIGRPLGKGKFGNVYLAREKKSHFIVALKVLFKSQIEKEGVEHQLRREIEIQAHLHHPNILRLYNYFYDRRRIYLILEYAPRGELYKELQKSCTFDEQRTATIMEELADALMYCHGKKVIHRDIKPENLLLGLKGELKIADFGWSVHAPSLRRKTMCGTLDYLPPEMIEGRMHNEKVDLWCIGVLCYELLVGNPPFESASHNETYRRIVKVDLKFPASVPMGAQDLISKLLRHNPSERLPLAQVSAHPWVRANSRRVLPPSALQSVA
Maternal embryonic leucine zipper kinase, sequence (Q14680 whole entry, the tested form may be a part): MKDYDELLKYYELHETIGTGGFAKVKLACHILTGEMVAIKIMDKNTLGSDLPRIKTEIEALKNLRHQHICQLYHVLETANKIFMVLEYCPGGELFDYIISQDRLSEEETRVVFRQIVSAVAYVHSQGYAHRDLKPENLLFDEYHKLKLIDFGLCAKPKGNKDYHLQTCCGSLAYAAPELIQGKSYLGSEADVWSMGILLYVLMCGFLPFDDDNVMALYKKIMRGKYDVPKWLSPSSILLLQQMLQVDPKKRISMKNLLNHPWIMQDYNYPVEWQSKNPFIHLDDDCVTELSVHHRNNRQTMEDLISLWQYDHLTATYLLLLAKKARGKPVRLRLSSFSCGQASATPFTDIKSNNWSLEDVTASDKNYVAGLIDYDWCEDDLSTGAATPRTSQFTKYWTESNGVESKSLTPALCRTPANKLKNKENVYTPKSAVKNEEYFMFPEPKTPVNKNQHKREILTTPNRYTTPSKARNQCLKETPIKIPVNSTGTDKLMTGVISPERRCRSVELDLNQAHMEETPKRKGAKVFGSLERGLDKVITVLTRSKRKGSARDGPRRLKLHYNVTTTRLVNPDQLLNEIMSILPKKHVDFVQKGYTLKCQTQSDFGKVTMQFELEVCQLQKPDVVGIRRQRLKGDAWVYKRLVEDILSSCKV
T2 sequence (P00519 whole entry, the tested form may be a part): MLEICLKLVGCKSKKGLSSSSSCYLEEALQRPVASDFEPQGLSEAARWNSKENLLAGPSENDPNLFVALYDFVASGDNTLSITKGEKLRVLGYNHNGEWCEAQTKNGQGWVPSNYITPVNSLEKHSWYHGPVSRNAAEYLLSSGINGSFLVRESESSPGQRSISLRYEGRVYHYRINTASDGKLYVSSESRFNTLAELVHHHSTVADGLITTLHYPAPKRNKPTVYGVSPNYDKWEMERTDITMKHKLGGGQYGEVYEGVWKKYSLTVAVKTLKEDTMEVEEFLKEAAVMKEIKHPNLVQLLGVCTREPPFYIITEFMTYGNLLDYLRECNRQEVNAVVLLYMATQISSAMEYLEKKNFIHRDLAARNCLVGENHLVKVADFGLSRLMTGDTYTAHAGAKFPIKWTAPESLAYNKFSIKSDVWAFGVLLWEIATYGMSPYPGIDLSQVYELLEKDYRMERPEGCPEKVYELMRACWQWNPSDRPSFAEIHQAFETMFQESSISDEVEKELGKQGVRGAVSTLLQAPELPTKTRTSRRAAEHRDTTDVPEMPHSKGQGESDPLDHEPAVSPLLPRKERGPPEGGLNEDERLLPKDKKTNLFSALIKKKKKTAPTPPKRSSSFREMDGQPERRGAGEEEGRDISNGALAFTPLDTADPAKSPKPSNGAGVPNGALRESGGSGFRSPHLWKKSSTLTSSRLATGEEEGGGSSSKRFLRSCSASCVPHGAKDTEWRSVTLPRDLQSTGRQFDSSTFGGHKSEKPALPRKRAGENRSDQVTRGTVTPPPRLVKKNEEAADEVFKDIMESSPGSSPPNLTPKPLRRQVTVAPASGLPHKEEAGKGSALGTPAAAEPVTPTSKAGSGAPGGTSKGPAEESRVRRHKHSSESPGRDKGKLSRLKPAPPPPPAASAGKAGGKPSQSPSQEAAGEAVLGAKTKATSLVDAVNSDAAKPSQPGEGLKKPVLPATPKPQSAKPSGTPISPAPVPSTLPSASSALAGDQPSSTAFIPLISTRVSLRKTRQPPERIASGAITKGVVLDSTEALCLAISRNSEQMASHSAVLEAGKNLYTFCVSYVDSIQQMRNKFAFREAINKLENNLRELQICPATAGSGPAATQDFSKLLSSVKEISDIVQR
T3 sequence (Q96GD4 whole entry, the tested form may be a part): as the sequence (Q96GD4 whole entry) above
Dual specificity mitogen-activated protein kinase kinase 1 (Homo sapiens), sequence (Q02750 whole entry, the tested form may be a part): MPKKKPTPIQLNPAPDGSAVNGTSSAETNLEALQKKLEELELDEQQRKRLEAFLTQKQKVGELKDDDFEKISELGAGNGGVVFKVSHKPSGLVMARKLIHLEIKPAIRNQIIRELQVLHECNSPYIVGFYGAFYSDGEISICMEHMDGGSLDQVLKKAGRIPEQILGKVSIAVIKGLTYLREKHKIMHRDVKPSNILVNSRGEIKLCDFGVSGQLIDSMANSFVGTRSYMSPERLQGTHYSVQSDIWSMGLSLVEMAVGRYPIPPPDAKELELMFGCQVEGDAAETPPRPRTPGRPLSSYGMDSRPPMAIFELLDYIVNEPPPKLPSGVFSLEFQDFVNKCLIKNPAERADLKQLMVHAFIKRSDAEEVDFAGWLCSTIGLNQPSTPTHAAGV
Dual specificity mitogen-activated protein kinase kinase 2 (Homo sapiens), sequence (P36507 whole entry, the tested form may be a part): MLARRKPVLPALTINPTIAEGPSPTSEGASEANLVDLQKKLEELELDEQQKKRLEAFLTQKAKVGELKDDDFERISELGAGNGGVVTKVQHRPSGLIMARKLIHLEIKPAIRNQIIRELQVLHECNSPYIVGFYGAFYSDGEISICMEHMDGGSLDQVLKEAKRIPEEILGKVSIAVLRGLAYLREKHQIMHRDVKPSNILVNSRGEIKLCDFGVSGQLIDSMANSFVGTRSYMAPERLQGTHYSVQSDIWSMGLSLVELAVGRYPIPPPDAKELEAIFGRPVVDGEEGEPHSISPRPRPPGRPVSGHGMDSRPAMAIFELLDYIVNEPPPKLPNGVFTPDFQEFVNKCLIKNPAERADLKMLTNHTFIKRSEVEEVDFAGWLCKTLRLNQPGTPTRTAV

| SMILES | EC50 [1] [nM] | CC50 [3] [nM] | Ratio CC50/EC50 [4] | Kd [5] [nM] | CC50 [6] [nM] | MEC [14] [nM] | Selectivity Index [15] | t1/2 [17] [h] | t1/2 [18] [h] | also measured |
| --- | --- | --- | --- | --- | --- | --- | --- | --- | --- | --- |
| CCOC(=O)c1cnc2ccc(-c3cc(Cl)c(O)c(Cl)c3)nc2c1N[C@H]1CC[C@H](CN)CC1 | 8 | 165 | 20 | 0.22 |  |  |  |  |  | Kd [2]: 9 nM |
| CC(=O)c1cnc2ccc(-c3cc(Cl)c(O)c(Cl)c3)nc2c1N[C@H]1CC[C@H](CN(C)C)CC1 | 5 | 64 |  | 0.12 | 20 | 5 |  |  |  | Activity [7]: 1.7%; Activity [8]: 0%; Activity [9]: 0%; Activity [10]: 0.65%; Activity [11]: 6.6%; Activity [12]: 0%; Activity [13]: 1.7% |
| CCOC(=O)c1cnc2ccc(-c3cc(Cl)c(O)c(Cl)c3)nc2c1N[C@H]1CC[C@H](C(=O)N(C)C)CC1 | 50 | 5900 | 119 | 0.6 | 2810 | 31 | 91 | > 2.65 | > 2.65 | Kd [2]: 13 nM; Papp at 2 h [16]: 0.12 ×10⁻⁶ cm/s |
| CCOC(=O)c1cnc2ccc(-c3cc(Cl)c(O)c(Cl)c3)nc2c1N[C@H]1CC[C@H](CC(N)=O)CC1 | 43 |  | 44 |  | 1390 | 63 | 22 | 0.467 | > 2.65 | CC50 [19]: 1890 nM; Papp at 2 h [16]: 0.01 ×10⁻⁶ cm/s |
| CCCCNC(=O)c1cnc2ccc(-c3cc(Cl)c(O)c(Cl)c3)nc2c1N[C@H]1CC[C@H](C(=O)N2CCOCC2)CC1 | 56 |  | 38 |  | 2440 | 63 | 39 | 1.58 | > 2.65 | CC50 [19]: 2120 nM; Papp ([16]; caco-2, 2 h): 9.1 ×10⁻⁶ cm/s |
| CCOC(=O)c1cnc2ccc(-c3cc(Cl)c(O)c(Cl)c3)nc2c1N[C@H]1CC[C@H](CN(C)C)CC1 | 7 | 186 | 26 | 0.16 |  |  |  |  |  | Kd [2]: 11 nM |
| O=C(O)c1ccc(Nc2ncc3c(n2)-c2ccc(Cl)cc2C(c2c(F)cccc2F)=NC3)cc1 [MLN-8054] |  |  |  |  |  |  |  |  |  | inhibition at 48 h, 0.04 µM [20]: 22% |
| CCOC(=O)c1cnc2ccc(-c3cc(Cl)c(O)c(Cl)c3)nc2c1NC1CCN(C)CC1 | 6 | 1020 | 170 |  | 387 | 3.3 | 117 | > 2.65 | 2.15 | Papp at 2 h [16]: 4.6 ×10⁻⁶ cm/s |
| Cn1c(=O)c(F)c(Nc2ccc(I)cc2F)c2c(=O)n(C[C@@H](O)CO)cnc21 [TAK-733] |  |  |  |  |  |  |  |  |  | inhibition (INH) [21]: Not Active |
| CCOC(=O)c1cnc2ccc(-c3ccnc(N)c3)nc2c1N[C@H]1CC[C@H](CN2CCOCC2)CC1 | 37 |  | 79 |  | 856 | 3.3 | 259 | 0.617 | 0.25 | CC50 [19]: 2960 nM; Papp at 2 h [16]: 2.7 ×10⁻⁶ cm/s |
| CCCCNC(=O)c1cnc2ccc(-c3cc(Cl)c(O)c(Cl)c3)nc2c1N[C@H]1CC[C@H](CN(C)C)CC1 | 3 | 51 | 17 | 0.075 |  |  |  |  |  | Kd [2]: 12 nM |
| CCN(CCO)CCCOc1ccc2c(Nc3cc(CC(=O)Nc4cccc(F)c4)[nH]n3)ncnc2c1 [DEFOSBARASERTIB] |  |  |  |  |  |  |  |  |  | inhibition at 48 h, 0.04 µM [20]: 41% |
| O=C(NC[C@H](O)CO)c1ccncc1Nc1ccc(I)cc1F [PIMASERTIB] |  |  |  |  |  |  |  |  |  | inhibition at 48 h, 10 µM [22]: 10% |
| O=C(O)[C@]1(Cc2cccc(Nc3nccs3)n2)CC[C@@H](Oc2cccc(Cl)c2F)CC1 [MK-5108] |  |  |  |  |  |  |  |  |  | inhibition at 48 h, 3 µM [23]: 24% |
